According to ChEMBL document CHEMBL2016553, “Design and synthesis of 3-(4,5,6,7-tetrahydro-3H-imidazo[4,5-c]pyridin-2-yl)-1H-quinolin-2-ones as VEGFR-2 kinase inhibitors” (Bioorg Med Chem Lett, 2012):

Tests used:
[1] = target: T1, Vascular endothelial growth factor receptor 2 (Homo sapiens, UniProt P35968); test: Inhibition of recombinant VEGFR-2 kinase domain by homogeneous time-resolved fluorescence assay
[2] = target: T1, Vascular endothelial growth factor receptor 2; test: Inhibition of VEGFR-2 kinase
Outline: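 HTRF KinEASE assay with recombinant VEGFR-2 kinase domain. Enzyme, ATP and substrate levels were optimised per kit. TR-FRET signal read after detection reagents. IC50 from dose–response curves.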

[3] = target: CYP2D6 (Homo sapiens, UniProt P10635); test: Inhibition of recombinant human CYP2D6 assessed as remaining activity at 10 uM after 20 mins by fluorescence assay; format: ADME; details: read-out: Activity
CYP2D6, sequence (P10635 whole entry): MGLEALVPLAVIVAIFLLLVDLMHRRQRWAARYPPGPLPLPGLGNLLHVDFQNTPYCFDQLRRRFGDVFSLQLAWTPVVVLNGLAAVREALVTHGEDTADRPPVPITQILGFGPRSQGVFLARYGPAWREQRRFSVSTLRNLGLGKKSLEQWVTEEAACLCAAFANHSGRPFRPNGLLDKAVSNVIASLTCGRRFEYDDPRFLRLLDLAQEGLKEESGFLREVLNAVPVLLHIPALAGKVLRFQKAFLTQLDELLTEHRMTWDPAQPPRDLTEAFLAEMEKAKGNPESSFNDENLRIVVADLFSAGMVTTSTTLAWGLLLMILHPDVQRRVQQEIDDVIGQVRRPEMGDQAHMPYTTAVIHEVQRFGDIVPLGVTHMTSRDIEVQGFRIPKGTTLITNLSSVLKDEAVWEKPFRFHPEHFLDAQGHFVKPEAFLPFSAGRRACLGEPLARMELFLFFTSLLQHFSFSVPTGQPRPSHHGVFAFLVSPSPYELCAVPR

[4] = target: CYP3A4 (Homo sapiens, UniProt P08684); test: Inhibition of recombinant human CYP3A4 assessed as remaining activity at 10 uM after 20 mins by fluorescence assay; format: ADME; details: read-out: Activity
CYP3A4, sequence (P08684 whole entry): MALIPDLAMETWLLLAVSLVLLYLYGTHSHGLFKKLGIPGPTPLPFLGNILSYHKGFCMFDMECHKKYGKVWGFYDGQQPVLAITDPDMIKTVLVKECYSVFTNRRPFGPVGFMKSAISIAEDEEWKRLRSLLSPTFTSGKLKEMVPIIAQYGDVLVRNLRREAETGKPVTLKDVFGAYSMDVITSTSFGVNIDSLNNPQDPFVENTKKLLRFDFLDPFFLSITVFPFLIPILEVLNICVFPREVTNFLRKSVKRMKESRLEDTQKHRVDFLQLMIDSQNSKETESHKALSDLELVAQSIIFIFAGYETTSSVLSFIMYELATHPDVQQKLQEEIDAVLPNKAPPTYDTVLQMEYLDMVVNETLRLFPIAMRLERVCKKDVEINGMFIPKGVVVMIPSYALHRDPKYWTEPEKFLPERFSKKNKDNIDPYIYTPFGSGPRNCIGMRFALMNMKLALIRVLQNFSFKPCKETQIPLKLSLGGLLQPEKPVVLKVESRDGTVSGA

[5] = target: CYP2C19 (Homo sapiens, UniProt P33261); test: Inhibition of recombinant human CYP2C19 assessed as remaining activity at 10 uM after 20 mins by fluorescence assay; format: ADME; details: read-out: Activity
CYP2C19, sequence (P33261 whole entry): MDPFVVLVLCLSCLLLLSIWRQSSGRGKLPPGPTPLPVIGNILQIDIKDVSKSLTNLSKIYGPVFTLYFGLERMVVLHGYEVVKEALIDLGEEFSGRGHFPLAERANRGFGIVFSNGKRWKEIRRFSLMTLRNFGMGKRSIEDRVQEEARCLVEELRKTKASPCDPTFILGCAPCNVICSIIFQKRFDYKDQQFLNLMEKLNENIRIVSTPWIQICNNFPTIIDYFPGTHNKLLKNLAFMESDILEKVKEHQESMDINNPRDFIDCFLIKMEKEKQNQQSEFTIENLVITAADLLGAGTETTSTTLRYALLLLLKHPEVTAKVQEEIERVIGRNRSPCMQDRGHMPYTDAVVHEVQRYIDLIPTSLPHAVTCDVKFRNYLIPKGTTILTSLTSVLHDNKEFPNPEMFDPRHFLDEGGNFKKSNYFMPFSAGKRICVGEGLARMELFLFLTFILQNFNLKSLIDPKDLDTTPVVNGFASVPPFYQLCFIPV

[6] = target: T2, CYP1A2 (Homo sapiens, UniProt P05177); test: Inhibition of recombinant human CYP1A2 assessed as remaining activity at 10 uM after 20 mins by fluorescence assay; format: ADME; details: read-out: Activity
T2 sequence (P05177 whole entry): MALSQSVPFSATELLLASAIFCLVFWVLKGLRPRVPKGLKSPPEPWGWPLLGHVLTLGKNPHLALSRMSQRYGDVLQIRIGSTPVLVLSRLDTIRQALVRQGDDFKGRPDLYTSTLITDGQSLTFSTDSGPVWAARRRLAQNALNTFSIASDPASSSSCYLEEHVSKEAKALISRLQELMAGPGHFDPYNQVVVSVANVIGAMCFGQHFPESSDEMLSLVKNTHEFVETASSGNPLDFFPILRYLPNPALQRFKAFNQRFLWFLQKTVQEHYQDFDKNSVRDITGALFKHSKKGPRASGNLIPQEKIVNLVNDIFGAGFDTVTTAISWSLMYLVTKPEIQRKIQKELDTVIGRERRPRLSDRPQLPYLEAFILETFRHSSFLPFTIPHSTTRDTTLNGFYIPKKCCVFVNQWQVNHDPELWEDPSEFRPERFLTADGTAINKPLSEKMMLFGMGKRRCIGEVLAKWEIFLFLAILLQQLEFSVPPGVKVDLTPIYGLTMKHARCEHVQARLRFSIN

[7] = Metabolic stability in human liver microsomes assessed as compound remaining at 10 uM after 30 mins by LC/MS/MS method; format: ADME, Microsome; details: read-out: Stability
[8] = target: CYP2C9 (Homo sapiens, UniProt P11712); test: Inhibition of recombinant human CYP2C9 assessed as remaining activity at 10 uM after 20 mins by fluorescence assay; format: ADME; details: read-out: Activity
CYP2C9, sequence (P11712 whole entry): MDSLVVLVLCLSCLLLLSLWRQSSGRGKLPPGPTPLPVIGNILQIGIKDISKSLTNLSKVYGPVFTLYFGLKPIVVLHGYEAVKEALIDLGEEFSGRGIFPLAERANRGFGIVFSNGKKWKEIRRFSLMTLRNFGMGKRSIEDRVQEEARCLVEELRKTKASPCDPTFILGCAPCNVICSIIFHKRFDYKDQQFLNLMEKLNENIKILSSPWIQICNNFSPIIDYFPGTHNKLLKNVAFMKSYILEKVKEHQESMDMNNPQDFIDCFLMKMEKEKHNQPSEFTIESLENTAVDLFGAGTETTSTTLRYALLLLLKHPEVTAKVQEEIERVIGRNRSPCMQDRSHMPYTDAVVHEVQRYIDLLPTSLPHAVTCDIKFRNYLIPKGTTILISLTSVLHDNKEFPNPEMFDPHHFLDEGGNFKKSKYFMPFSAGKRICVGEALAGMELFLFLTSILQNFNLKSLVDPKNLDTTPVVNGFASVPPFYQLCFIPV

[9] = system: HUVEC; test: Antiproliferative activity against Vegf-stimulated HUVEC at 1 uM after 24 hrs by WST-1 assay relative to control; format: functional, Homo sapiens
Outline: (§1)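 Pooled HUVECs grown in 1:1 EBM-2 with EGM-2 supplements, used at passage eight or lower. Seeded at 10,000 cells/well on collagen type I-coated plates. After 24 h, treated 24 h with rhVEGF (20 ng/mL) plus compound. Proliferation read by Premix WST-1 assay.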

[10] = system: HUVEC; test: Antiangiogenic activity in HUVEC assessed as tube formation at 1 uM after 16 to 18 hrs by microscopy relative to control; format: functional, Homo sapiens
Outline: (§2)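 Pooled HUVECs seeded at 40,000/well on wells coated with a 1:1 mix of Matrigel (10 mg/mL) and EBM-2/EGM-2 medium, coating set 1 h at 37 °C. Cells incubated 16–18 h, then fixed. Tube formation imaged by camera and quantified by image analysis.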

[11] = system: HUVEC; test: Antiangiogenic activity in HUVEC assessed as tube formation at 10 uM after 16 to 18 hrs by microscopy relative to control; format: functional, Homo sapiens; outline: as §2
[12] = system: HUVEC; test: Antiproliferative activity against Vegf-stimulated HUVEC at 10 uM after 24 hrs by WST-1 assay relative to control; format: functional, Homo sapiens; outline: as §1
[13] = system: HUVEC; test: Antiproliferative activity against Vegf-stimulated HUVEC at 0.1 uM after 24 hrs by WST-1 assay relative to control; format: functional, Homo sapiens; outline: as §1
[14] = Metabolic stability in human liver microsomes assessed as compound remaining at 2 uM after 30 mins by LC/MS/MS method; format: ADME, Microsome; details: read-out: Stability
Outline: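 Human liver microsomes (0.5 mg/ml) in 100 mM potassium phosphate pH 7.4, test compound final 2 µM. Pre-incubated 5 min at 37 °C, then started with NADPH regenerating solution. Stopped at a single 30 min point with 3 volumes ice-cold acetonitrile containing imipramine (80 ng/ml) as internal standard. Samples vortexed, centrifuged and analysed by LC/MS/MS.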

T1 sequence (P35968 whole entry, the tested form may be a part): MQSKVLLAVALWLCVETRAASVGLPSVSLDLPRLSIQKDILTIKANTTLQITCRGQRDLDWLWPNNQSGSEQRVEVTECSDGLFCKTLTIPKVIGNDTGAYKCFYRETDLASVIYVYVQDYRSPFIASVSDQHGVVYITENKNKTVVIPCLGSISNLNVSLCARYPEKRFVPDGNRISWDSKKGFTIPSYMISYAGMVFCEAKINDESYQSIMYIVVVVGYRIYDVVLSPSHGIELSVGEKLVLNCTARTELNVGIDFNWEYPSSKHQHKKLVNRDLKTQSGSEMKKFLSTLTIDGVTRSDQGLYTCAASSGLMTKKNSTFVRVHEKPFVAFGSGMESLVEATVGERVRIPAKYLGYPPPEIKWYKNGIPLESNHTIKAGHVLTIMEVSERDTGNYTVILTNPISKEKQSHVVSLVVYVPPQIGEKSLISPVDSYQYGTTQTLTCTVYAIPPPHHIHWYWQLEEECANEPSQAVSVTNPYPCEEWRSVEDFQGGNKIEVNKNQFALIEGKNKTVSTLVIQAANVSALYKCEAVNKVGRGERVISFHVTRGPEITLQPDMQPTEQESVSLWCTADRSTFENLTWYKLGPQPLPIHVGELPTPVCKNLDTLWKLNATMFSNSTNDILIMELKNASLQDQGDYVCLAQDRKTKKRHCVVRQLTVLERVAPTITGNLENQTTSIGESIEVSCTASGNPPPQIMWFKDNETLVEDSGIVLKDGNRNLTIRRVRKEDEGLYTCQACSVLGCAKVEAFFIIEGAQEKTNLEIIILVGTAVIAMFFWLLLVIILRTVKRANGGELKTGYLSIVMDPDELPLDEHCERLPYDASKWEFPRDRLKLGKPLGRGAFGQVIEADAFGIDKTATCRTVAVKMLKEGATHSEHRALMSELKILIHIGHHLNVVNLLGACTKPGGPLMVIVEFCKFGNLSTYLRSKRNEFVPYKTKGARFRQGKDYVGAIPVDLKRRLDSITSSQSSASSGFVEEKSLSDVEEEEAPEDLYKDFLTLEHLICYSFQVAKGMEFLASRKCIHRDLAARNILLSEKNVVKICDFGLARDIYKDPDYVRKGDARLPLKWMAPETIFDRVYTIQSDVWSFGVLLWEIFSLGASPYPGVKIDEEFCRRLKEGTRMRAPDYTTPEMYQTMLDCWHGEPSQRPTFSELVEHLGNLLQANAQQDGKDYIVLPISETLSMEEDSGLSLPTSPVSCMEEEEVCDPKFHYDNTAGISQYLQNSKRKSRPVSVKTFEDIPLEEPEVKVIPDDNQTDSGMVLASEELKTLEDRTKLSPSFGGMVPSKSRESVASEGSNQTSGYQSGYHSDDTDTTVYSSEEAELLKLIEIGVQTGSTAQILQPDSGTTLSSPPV

| SMILES | IC50 [1] | also measured |
| --- | --- | --- |
| CN1CCc2nc(-c3cc4ccccc4[nH]c3=O)[nH]c2C1 | 1000 nM | IC50 [2]: 1000 nM |
| O=c1[nH]c2ccccc2cc1-c1nc2c([nH]1)CN(Cc1ccccc1)CC2 | 6000 nM | – |
| O=C(OCc1ccccc1)N1CCc2nc(-c3cc4ccccc4[nH]c3=O)[nH]c2C1 | 600 nM | – |
| O=c1[nH]c2ccccc2cc1-c1nc2c([nH]1)CN(C1CCNCC1)CC2 | 5000 nM | – |
| O=C(c1cccnc1)N1CCc2nc(-c3cc4ccccc4[nH]c3=O)[nH]c2C1 | 200 nM | – |
| O=C(c1cccnc1)N1CCc2nc(-c3cc4c(F)cccc4[nH]c3=O)[nH]c2C1 | 600 nM | – |
| O=C(c1cccnc1)N1CCc2nc(-c3cc4cc(F)ccc4[nH]c3=O)[nH]c2C1 | 1 nM | activity at 20 min, 10 µM [3]: 67%; activity at 20 min, 10 µM [4]: 83%; activity at 20 min, 10 µM [5]: 92%; activity at 20 min, 10 µM [6]: 86%; remaining at 0.5 h, 10 µM [7]: 96%; activity at 20 min, 10 µM [8]: 99% |
| O=C(c1ccncc1)N1CCc2nc(-c3cc4ccccc4[nH]c3=O)[nH]c2C1 | 200 nM | – |
| O=C(c1ccncc1)N1CCc2nc(-c3cc4c(F)cccc4[nH]c3=O)[nH]c2C1 | 800 nM | – |
| O=C(c1ccncc1)N1CCc2nc(-c3cc4cc(F)ccc4[nH]c3=O)[nH]c2C1 | 0.3 nM | Activity [9]: 72%; activity at 20 min, 10 µM [3]: 90%; Activity [10]: 93%; Activity [11]: 62%; Activity [12]: 71%; Activity [13]: 120%; activity at 20 min, 10 µM [4]: 89%; activity at 20 min, 10 µM [5]: 77%; activity at 20 min, 10 µM [6]: 96%; remaining at 0.5 h, 10 µM [7]: 99%; activity at 20 min, 10 µM [8]: 53% |
| O=C(c1ccc(CN2CCCCC2)cc1)N1CCc2nc(-c3cc4ccccc4[nH]c3=O)[nH]c2C1 | 1.3 nM | – |
| O=C(c1ccc(CN2CCCCC2)cc1)N1CCc2nc(-c3cc4cc(F)ccc4[nH]c3=O)[nH]c2C1 | 4.9 nM | Activity [9]: 82%; activity at 20 min, 10 µM [3]: 100%; Activity [10]: 102%; remaining at 0.5 h, 2 µM [14]: 92%; Activity [11]: 99%; Activity [12]: 79%; Activity [13]: 92.3%; activity at 20 min, 10 µM [4]: 16%; activity at 20 min, 10 µM [5]: 100%; activity at 20 min, 10 µM [6]: 89%; activity at 20 min, 10 µM [8]: 94% |
| CCN(CC)CC(=O)N1CCc2nc(-c3cc4ccccc4[nH]c3=O)[nH]c2C1 | 300 nM | – |
| O=C(Cc1ccccn1)N1CCc2nc(-c3cc4ccccc4[nH]c3=O)[nH]c2C1 | 1.3 nM | – |
| O=C(Cc1ccccn1)N1CCc2nc(-c3cc4cc(F)ccc4[nH]c3=O)[nH]c2C1 | 0.7 nM | – |
| O=C(Cc1ccncc1)N1CCc2nc(-c3cc4ccccc4[nH]c3=O)[nH]c2C1 | 6.7 nM | – |
| O=C(Cc1ccncc1)N1CCc2nc(-c3cc4cc(Cl)ccc4[nH]c3=O)[nH]c2C1 | 0.5 nM | – |
| Cc1cccc(NC(=O)N2CCc3nc(-c4cc5ccccc5[nH]c4=O)[nH]c3C2)c1 | 2.1 nM | – |
| COc1ccc(NC(=O)N2CCc3nc(-c4cc5ccccc5[nH]c4=O)[nH]c3C2)cc1 | 46 nM | – |

Second part, led by results:

| IC50 [1] | SMILES | also measured |
| --- | --- | --- |
| 300 nM | O=C(CN1CCOCC1)N1CCc2nc(-c3cc4ccccc4[nH]c3=O)[nH]c2C1 | – |
| 1100 nM | O=C(CN1CCOCC1)N1CCc2nc(-c3cc4c(F)cccc4[nH]c3=O)[nH]c2C1 | – |
| 4.3 nM | O=C(CN1CCOCC1)N1CCc2nc(-c3cc4cc(F)ccc4[nH]c3=O)[nH]c2C1 | – |
| 35 nM | O=C(CN1CCOCC1)N1CCc2nc(-c3cc4cc(Cl)ccc4[nH]c3=O)[nH]c2C1 | – |
| 760 nM | COc1ccc2[nH]c(=O)c(-c3nc4c([nH]3)CN(C(=O)CN3CCOCC3)CC4)cc2c1 | – |
| 300 nM | CN1CCN(CC(=O)N2CCc3nc(-c4cc5ccccc5[nH]c4=O)[nH]c3C2)CC1 | – |
| 1050 nM | CN1CCN(CC(=O)N2CCc3nc(-c4cc5c(F)cccc5[nH]c4=O)[nH]c3C2)CC1 | – |
| 13 nM | CN1CCN(CC(=O)N2CCc3nc(-c4cc5cc(F)ccc5[nH]c4=O)[nH]c3C2)CC1 | – |
| 19 nM | CN1CCN(CC(=O)N2CCc3nc(-c4cc5cc(Cl)ccc5[nH]c4=O)[nH]c3C2)CC1 | – |
| 1100 nM | COc1ccc2[nH]c(=O)c(-c3nc4c([nH]3)CN(C(=O)CN3CCN(C)CC3)CC4)cc2c1 | – |
| 16 nM | O=C(CN1CCCCC1)N1CCc2nc(-c3cc4ccccc4[nH]c3=O)[nH]c2C1 | – |
| 740 nM | O=C(CN1CCCCC1)N1CCc2nc(-c3cc4c(F)cccc4[nH]c3=O)[nH]c2C1 | – |
| 8 nM | O=C(CN1CCCCC1)N1CCc2nc(-c3cc4cc(F)ccc4[nH]c3=O)[nH]c2C1 | – |
| 22 nM | O=C(CN1CCCCC1)N1CCc2nc(-c3cc4cc(Cl)ccc4[nH]c3=O)[nH]c2C1 | – |
| 280 nM | COc1ccc2[nH]c(=O)c(-c3nc4c([nH]3)CN(C(=O)CN3CCCCC3)CC4)cc2c1 | – |
| 400 nM | O=C(CN1CCCC1)N1CCc2nc(-c3cc4ccccc4[nH]c3=O)[nH]c2C1 | – |
| 8.6 nM | O=C(Cc1ccncc1)N1CCc2nc(-c3cc4cc(F)ccc4[nH]c3=O)[nH]c2C1 | activity at 20 min, 10 µM [3]: 21%; activity at 20 min, 10 µM [4]: 33%; activity at 20 min, 10 µM [5]: 35%; activity at 20 min, 10 µM [6]: 58%; remaining at 0.5 h, 10 µM [7]: 93%; activity at 20 min, 10 µM [8]: 28% |
